In ChEMBL document CHEMBL1150295, “Synthesis and receptor binding properties of 2beta-alkynyl and 2beta-(1,2,3-triazol)substituted 3beta-(substituted phenyl)tropane derivatives” (Bioorg Med Chem, 2008):
pIC50, pKi: −log10 of the molar value.

Experiments:
[1] = molecular target: Sodium-dependent serotonin transporter (Homo sapiens, UniProt P31645); assay: Displacement of [3H]paroxetine from serotonin transporter
[2] = molecular target: Sodium-dependent dopamine transporter (Homo sapiens, UniProt Q01959); assay: Displacement of [3H]WIN-35428 from dopamine transporter
Chain of Sodium-dependent dopamine transporter (Q01959 whole entry): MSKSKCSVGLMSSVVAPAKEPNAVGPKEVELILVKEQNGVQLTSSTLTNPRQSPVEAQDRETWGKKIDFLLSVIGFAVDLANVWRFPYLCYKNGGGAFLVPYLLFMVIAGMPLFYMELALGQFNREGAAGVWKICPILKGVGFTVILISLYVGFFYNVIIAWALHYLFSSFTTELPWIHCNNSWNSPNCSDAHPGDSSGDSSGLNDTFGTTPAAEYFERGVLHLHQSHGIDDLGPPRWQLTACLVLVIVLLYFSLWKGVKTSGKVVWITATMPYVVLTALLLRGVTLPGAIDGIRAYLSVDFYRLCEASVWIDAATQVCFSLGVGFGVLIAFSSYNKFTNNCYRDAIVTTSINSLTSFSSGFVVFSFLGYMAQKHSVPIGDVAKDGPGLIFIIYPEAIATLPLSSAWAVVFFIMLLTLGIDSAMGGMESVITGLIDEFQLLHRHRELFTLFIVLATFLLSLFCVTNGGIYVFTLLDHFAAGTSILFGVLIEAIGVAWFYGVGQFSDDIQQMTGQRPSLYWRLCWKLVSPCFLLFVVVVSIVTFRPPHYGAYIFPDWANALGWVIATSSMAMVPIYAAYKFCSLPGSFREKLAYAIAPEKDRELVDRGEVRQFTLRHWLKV
Procedure, shortened: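 Competitive radioligand binding at membrane dopamine transporter; 0.5 nM [3H]WIN35,428 final concentration. Mean ± standard error of three or four experiments, each in triplicate.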

[3] = molecular target: Sodium-dependent noradrenaline transporter (Homo sapiens, UniProt P23975); assay: Displacement of [3H]nisoxetine from norepinephrine transporter
Chain of Sodium-dependent noradrenaline transporter (P23975 whole entry): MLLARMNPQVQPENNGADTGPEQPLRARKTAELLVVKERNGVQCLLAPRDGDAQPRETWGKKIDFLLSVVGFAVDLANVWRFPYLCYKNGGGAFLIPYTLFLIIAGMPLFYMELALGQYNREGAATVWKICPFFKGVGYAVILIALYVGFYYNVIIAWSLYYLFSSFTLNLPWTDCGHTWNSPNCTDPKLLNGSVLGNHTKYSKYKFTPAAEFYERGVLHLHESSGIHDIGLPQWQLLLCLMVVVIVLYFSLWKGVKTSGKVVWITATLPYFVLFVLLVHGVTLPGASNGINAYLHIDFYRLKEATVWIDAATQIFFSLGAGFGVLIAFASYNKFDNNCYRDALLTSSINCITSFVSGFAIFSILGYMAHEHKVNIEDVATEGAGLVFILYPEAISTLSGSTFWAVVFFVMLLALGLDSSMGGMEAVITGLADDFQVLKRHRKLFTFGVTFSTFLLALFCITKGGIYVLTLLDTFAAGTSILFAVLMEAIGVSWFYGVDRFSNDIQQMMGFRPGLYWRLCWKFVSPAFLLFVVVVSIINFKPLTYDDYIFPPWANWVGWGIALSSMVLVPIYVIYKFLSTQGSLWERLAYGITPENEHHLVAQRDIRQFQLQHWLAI

[4] = Selectivity for dopamine transporter over serotonin transporter
[5] = Selectivity for dopamine transporter over norepinephrine transporter

Chain of Sodium-dependent serotonin transporter (P31645 whole entry): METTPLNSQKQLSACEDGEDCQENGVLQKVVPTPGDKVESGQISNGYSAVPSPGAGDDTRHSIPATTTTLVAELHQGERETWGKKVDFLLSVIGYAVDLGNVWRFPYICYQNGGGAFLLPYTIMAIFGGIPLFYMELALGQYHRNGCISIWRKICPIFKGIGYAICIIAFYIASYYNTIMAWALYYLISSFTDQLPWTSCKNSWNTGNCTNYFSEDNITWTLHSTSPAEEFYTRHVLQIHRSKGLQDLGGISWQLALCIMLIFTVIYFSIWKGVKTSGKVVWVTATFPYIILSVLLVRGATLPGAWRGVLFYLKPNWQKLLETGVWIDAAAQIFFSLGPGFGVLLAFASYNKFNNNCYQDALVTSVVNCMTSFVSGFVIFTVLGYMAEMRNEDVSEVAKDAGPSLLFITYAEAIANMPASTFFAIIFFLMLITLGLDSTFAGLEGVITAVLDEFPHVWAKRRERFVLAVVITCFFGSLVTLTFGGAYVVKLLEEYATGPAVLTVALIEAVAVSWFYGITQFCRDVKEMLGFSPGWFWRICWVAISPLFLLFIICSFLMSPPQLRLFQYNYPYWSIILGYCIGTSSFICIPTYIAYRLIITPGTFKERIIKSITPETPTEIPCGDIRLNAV

| Structure (SMILES) | pKi [1] | pIC50 [2] | pKi [3] | Selectivity ratio [4] | Selectivity ratio [5] |
| --- | --- | --- | --- | --- | --- |
| C#C[C@H]1[C@@H](c2ccc(Cl)cc2)C[C@@H]2CC[C@H]1N2C | 7.74 | 8.44 | 7.12 |  |  |
| CN1[C@H]2CC[C@@H]1[C@@H](C#Cc1ccccc1)[C@@H](c1ccc(Cl)cc1)C2 | 7.09 | 9.10 | 7.85 |  |  |
| Cc1ccc([C@H]2C[C@@H]3CC[C@H]([C@H]2C=C(Br)Br)N3C)cc1 | 7.41 | 9.64 | 8.47 |  |  |
| CN1[C@H]2CC[C@@H]1[C@@H](c1cn(CCN3CCCCC3)nn1)[C@@H](c1ccc(Cl)cc1)C2 | 6.86 | 8.10 | 6.37 |  |  |
| Cc1ccc([C@H]2C[C@@H]3CC[C@H]([C@H]2C#Cc2ccccc2)N3C)cc1 | 6.14 | 9.10 | 7.51 |  |  |
| CN1[C@H]2CC[C@@H]1[C@@H](C#Cc1ccc(N)cc1)[C@@H](c1ccc(Cl)cc1)C2 | 7.72 | 8.66 | 7.30 |  |  |
| C#C[C@H]1[C@@H](c2ccc(C)cc2)C[C@@H]2CC[C@H]1N2C | 7.27 | 7.96 | 6.82 |  |  |
| CN1[C@H]2CC[C@@H]1[C@@H](C#Cc1ccc([N+](=O)[O-])cc1)[C@@H](c1ccc(Cl)cc1)C2 | 6.21 | 9.05 | 6.64 | 689 | 256 |
| CN1[C@H]2CC[C@@H]1[C@@H](C=C(Br)Br)[C@@H](c1ccc(Cl)cc1)C2 | 8.15 | 9.49 | 8.46 |  |  |
| COC(=O)[C@H]1[C@@H](c2ccccc2)C[C@@H]2CC[C@H]1N2C |  | 7.64 | 6.25 |  |  |
| CN1[C@H]2CC[C@@H]1[C@H](C=C(Br)Br)[C@@H](c1ccc(Cl)cc1)C2 | 7.12 | 8.85 | 7.31 |  |  |
| Cc1ccc([C@H]2C[C@@H]3CC[C@H]([C@@H]2C=C(Br)Br)N3C)cc1 | 6.60 | 8.44 | 7.26 |  |  |
| CN1[C@H]2CC[C@@H]1[C@@H](c1cn(Cc3ccccc3)nn1)[C@@H](c1ccc(Cl)cc1)C2 | 6.79 | 7.33 | 5.59 |  |  |
